High-throughput results as filed in PubChem.
JMJD2C inh: inhibitors of GASC-1 histone demethylase, primary screen, biochemical, fluorescence, DELFIA europium | Lysine-specific demethylase 4C (Homo sapiens), Q9H3R0 | GST-JMJD2C(1-420) H3K9me3 demethylation | inhibition, % at 2.35 µM | 330,000 compounds, 0.069% hits | AID 2099, 2009;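 active = more than half of a compound's replicate wells show inhibition beyond 50%, single wells judged on their own value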;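 note: signal counts dimethyl H3K9 product captured on neutravidin plate; 0% = median of DMSO wells and 100% = 0.3 times that DMSO median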
TDP2 absorb: human TDP2 enzyme inhibitors, primary screen, biochemical, epi absorbance, recombinant enzyme; T5PNP hydrolysis, p-nitrophenol absorbance 415 nm; inhibition, % at 12.8 µM; 370,000 compounds, 0.34% hits; AID 720702, 2013;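 active = inhibition above the mean of all tested compounds plus 3 SD, set per campaign, cut at about 25% in these data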;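 note: 0% = DMSO with enzyme and 100% = buffer with substrate but no TDP2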
Target sequence (O95551 whole entry, looked up): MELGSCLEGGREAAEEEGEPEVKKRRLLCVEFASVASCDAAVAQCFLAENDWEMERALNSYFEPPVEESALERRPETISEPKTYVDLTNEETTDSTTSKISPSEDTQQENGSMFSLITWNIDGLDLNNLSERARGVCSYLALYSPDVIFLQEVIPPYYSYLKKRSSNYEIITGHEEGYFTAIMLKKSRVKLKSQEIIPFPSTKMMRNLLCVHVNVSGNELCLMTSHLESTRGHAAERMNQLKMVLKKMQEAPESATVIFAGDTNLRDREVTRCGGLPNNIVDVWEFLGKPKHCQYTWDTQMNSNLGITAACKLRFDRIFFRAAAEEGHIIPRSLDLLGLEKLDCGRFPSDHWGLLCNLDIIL
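Material: recombinant human TDP2; quantity: TDP2 enzyme at 120 nM final; medium: Tris-HCl pH 7.5 with MgCl2; compound: single concentration, 12.8 µM nominal, with 1% DMSO; incubation: 2 h enzyme incubation at 37 °C; signal: epi absorbance; measure: percent inhibition; benchmarks: high control without enzyme, low control DMSO plus TDP2; repeats: singlicate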
PAD4 inh: human PAD4 inhibitors, primary screen, biochemical, fluorescence polarization, 1536-well format | Protein-arginine deiminase type-4 (Homo sapiens), Q9UM07 | recombinant PAD4, RCA probe fluorescence polarization | inhibition, % at 6.36 µM | 330,000 compounds, 0.41% hits | AID 485272, 2010;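 active = percent inhibition above a cutoff equal to the mean of all tested compounds plus 3 SD, cut at about 15% in these data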;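 note: 0% = PAD4 with RCA probe and DMSO and 100% = probe without PAD4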
Apaf1 inhib: inhibitors of human Apaf-1 apoptosome, primary screen, biochemical, DEVD-Rh110 fluorescence, uHTS | Apoptotic protease-activating factor 1 (Homo sapiens), O14727 | reconstituted apoptosome caspase-3 activity | inhibition, % at 20 µM | 330,000 compounds, 0.71% hits; active = inhibition of at least 40% at 20 µM;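 note: plate controls were DMSO wells for no effect and DEVD-CHO caspase inhibitor wells for full effect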
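Assay system: Apoptosome proteins | Medium: pH 7.5 Hepes buffer with CHAPS, BSA, DTT | Also added: Cytochrome c and DEVD-Rh110 substrate | Times: 30 min plus 50 min, RT | Detection: Rhodamine 110 fluorescence at Ex 480/Em 540 nm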
GSTO1 inh: inhibitors of recombinant GSTO1, primary screen, counter-screen for RBBP9 inhibitor project, biochemical, fluorescence polarization; activity-based probe fluorescence polarization; 300,000 compounds, 1.1% hits; inhibition, % at 5.96 µM; AID 1974, 2009;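 active = inhibition above the campaign mean inhibition plus 3 SD, cut at about 35% in these data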;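 note: 0% = GSTO1-1 with DMSO and 100% = wells lacking GSTO1-1 enzyme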
Target sequence (P78417 whole entry, looked up): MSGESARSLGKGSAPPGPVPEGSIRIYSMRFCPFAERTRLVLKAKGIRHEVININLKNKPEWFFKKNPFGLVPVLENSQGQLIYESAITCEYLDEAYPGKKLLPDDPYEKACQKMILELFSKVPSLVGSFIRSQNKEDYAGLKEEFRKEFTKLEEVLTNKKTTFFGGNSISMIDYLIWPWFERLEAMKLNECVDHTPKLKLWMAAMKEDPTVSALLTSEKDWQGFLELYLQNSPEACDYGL
UBC9 SUMO inh: inhibitors of in vitro SUMOylation cascade, primary screen, biochemical, HTRF, uHTS. inhibition, % at 35 µM. SUMO-conjugating enzyme UBC9 (Homo sapiens), P63279. AID 2006, 2009. HTRF SUMOylation assay, SAE1/SAE2 + UBC9. 290,000 compounds, 0.36% hits; in the data active = inhibition above about 50%, passing the limit was not always enough
GSTO1 confirm: GSTO1 inhibitor hit confirmation, counter-screen for RBBP9 inhibitor project, biochemical, fluorescence polarization, triplicate | recombinant GSTO1, probe fluorescence polarization | shares compounds with GSTO1 inh | AID 2176, 2009 | inhibition, % at 5.96 µM | 2,400 compounds, 54% hits;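 active = inhibition above the primary screen's cutoff, its mean inhibition plus 3 SD, cut at about 35% in these data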;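 note: loss of polarization as inhibitors block binding of rhodamine sulfonate ester activity probe; 0% = GSTO1 with DMSO and 100% = wells lacking GSTO1 enzyme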
* = called active by the depositor; nt = no result shown. The list is not random: actives were taken first. Their share in the collection is about 1.6%.

SMILES	JMJD2C inh	TDP2 absorb	PAD4 inh	Apaf1 inhib	GSTO1 inh	UBC9 SUMO inh	GSTO1 confirm
O=C(O)c1cc(O)c2c(c1)[C@@H]([C@H]1c3cc(C(=O)O)cc(O)c3C(=O)c3c(O[C@@H]4O[C@H](CO)[C@@H](O)[C@H](O)[C@H]4O)cccc31)c1cccc(OC3O[C@H](CO)[C@@H](O)[C@H](O)[C@H]3O)c1C2=O (stereo partly drawn)	-49.3	21.7	-46.8	95.4*	84.4*	nt	80.0*
O=C1c2ccccc2C(=O)C2OC12 (stereo not drawn)	5.6	nt	5.3	37.1	76.1*	33.2	26.6
CCOc1cc(/C=C2\C(=O)N(CCc3ccc(OC)c(OC)c3)C(C)=C2C(=O)OC)ccc1O	8.5	11.6	-11.5	11.5	43.3*	4.5	-1.6
O=C(NC1CCCCN(Cc2ccc(Cl)cc2)C1=O)c1ccc(-c2ccccc2)cc1 (stereo not drawn)	nt	3.9	nt	nt	nt	nt	nt
O=C(CSc1nc2ccccc2c(=O)n1Cc1ccccc1)NCc1ccco1	39.7	1.7	1.4	-12.2	1.7	10.3	nt
O=C(NCc1cccnc1)NC1(C(F)(F)F)Oc2ccccc2O1	18.0	3.1	-5.1	6.5	41.4*	-8.1	2.4
CCCCOC(=O)Cn1c(=O)n(CC(=O)OCCCC)c2ccccc21	-7.6	0.4	2.9	-0.9	-3.2	21.6	nt
Nc1nnc(CC(=O)N/N=C/c2cc([N+](=O)[O-])cc(Br)c2O)s1	10.4	-9.1	-4.5	-21.6	41.0*	99.2*	71.0*
Cn1c(=O)oc2cc(S(=O)(=O)Nc3ccc(Cl)cc3)ccc21	4.0	10.6	0.5	2.1	20.4	-2.5	nt
Cc1cccc(CCNS(=O)(=O)c2ccc3c(c2)oc(=O)n3C)c1	5.2	-6.2	9.5	8.9	55.4*	1.2	57.6*
CCC1=NNc2cccc3c(OC)ccc1c23	2.7	nt	36.5*	52.1*	73.0*	59.3*	26.6
Cc1ccc(-c2cc(C(=O)NN=Cc3cccc(OCc4ccccc4)c3)[nH]n2)cc1C	nt	-6.3	nt	nt	nt	nt	nt
CCOC(=O)[C@]12CCCCC/C=C\1N(Cc1ccc(OC)cc1)C(=O)[C@H]2CC(=O)N1CCSCC1	nt	9.9	nt	nt	nt	nt	nt
COC(=O)C[C@H]1CC[C@H]2[C@H](COc3ccc(NC(=O)C4CCOCC4)cc3C(=O)N2C)O1	nt	3.8	nt	nt	nt	nt	nt
O=C(O)c1cccc(O)c1O	3.2	7.1	-0.6	-3.7	6.9	nt	nt
COc1ccc(NC(=S)NC(NC(=O)CCl)C(Cl)(Cl)Cl)c([N+](=O)[O-])c1 (stereo not drawn)	0.4	nt	-3.8	16.6	91.7*	1.5	96.8*
Cc1cccc[n+]1C1C(c2ccc([N+](=O)[O-])cc2)C(C#N)=C(C(=C=[N-])C#N)NC1(O)C1CC1 (stereo not drawn)	-5.7	9.3	9.0	19.7	40.5*	8.5	47.6*
C#CCCN([C@H](C(=O)OC)C(C)CC)S(=O)(=O)c1ccccc1Br (stereo partly drawn)	nt	-6.5	nt	nt	nt	nt	nt
Nc1scc2c(C(=O)N/N=C/c3ccc(Cl)cc3)nn(-c3ccccc3)c(=O)c12	20.1	24.2	-2.2	42.4*	44.7*	26.9	0.9
O=[N+]([O-])c1cccc(OCCCN2CCC(C(O)(c3ccccc3)c3ccccc3)CC2)c1	nt	0.7	nt	nt	nt	nt	nt
COc1ccc(O[C@H]2C=C[C@@H](c3ccccc3)O[C@@H]2COC(=O)CC/C(C)=N/OC[C@@H](O)COCc2ccco2)cc1	1.8	nt	-0.9	13.4	6.8	2.1	nt
C=CCN1C(=O)NC(c2ccccc2)(C(F)(F)F)S/C1=C(\C#N)c1nnc(N2CCOCC2)n1-c1ccccc1 (stereo not drawn)	2.4	-7.4	1.2	2.5	42.9*	15.6	57.5*
CC(NC(=O)COC(=O)c1cc(NS(=O)(=O)c2ccc(Cl)c([N+](=O)[O-])c2)ccc1O)C1CC2CCC1C2 (stereo not drawn)	3.5	11.4	1.2	12.6	46.1*	20.2	40.4*
CC(C)CNC(=O)NC1(C(F)(F)F)Oc2ccccc2O1	0.5	7.7	-1.6	-15.1	50.6*	8.2	6.8
COc1ccc(/C=N/N2C(C)CCCC2C)cc1O (stereo not drawn)	-28.7	-12.1	3.0	3.2	-1.6	10.6	nt
SMILES	JMJD2C inh	TDP2 absorb	PAD4 inh	Apaf1 inhib	GSTO1 inh	UBC9 SUMO inh	GSTO1 confirm
O=S1(=O)C=CCN1Cc1cn(Cc2cccc(Cl)c2)nn1	nt	6.6	nt	nt	nt	nt	nt
CCOC(=O)c1cnc(-n2nc(C)cc2C)nc1NC	13.1	3.8	-0.5	-6.4	3.4	23.3	nt
Cc1ccccc1NC(=O)OC1CCC12CCC(c1ccccc1)CC2 (stereo not drawn)	nt	-4.8	nt	nt	nt	nt	nt
O=C(CN1C(=O)c2ccccc2C1=O)Nc1cccc2cccnc12	4.9	-4.3	1.7	2.5	6.0	-4.5	nt
CC(C(=O)O)N1C(=O)/C(=C/C=C/c2ccco2)SC1=S (stereo not drawn)	17.7	2.8	-0.8	47.0*	64.5*	84.0*	29.6
CN=c1scc(C)n1/N=C/c1ccc(O)cc1	nt	-5.6	1.6	0.9	1.1	9.1	nt
COc1ccc(/C=C2\SC(=O)N(CC(=O)NNC(=O)c3ccccc3O)C2=O)cc1	6.4	4.2	-8.6	3.7	8.0	56.3*	nt
N=c1c2cn[nH]c2nc(SCC(=O)c2ccc(Br)cc2)n1-c1ccc(Br)cc1	0.7	5.4	-1.2	-7.7	-18.5	54.2*	nt
COc1ccc(Cn2c(NC(=O)c3ccccc3)nc(Cc3ccccc3)c2-c2ccccc2)cc1	nt	1.4	nt	nt	nt	nt	nt
CCn1c(=O)oc2cc(NC(=O)CCl)ccc21	4.5	-1.4	-0.3	-4.4	87.7*	7.2	92.1*
COC(=O)c1cccc(OCC(C)CN2CCC(C(O)(c3ccccc3)c3ccccc3)CC2)c1 (stereo not drawn)	nt	-1.5	nt	nt	nt	nt	nt
Nc1nc(C(F)(F)F)cc(=O)[nH]1	-7.8	-11.9	-1.6	-7.1	4.1	6.7	nt
COC(=O)C1=C(C)N(CC2CCCO2)C(=O)/C1=C\c1ccc(O)cc1 (stereo not drawn)	-0.8	-1.3	-4.4	-6.2	43.2*	9.2	0.6
COC(=O)[C@]12C[C@H](CC(=O)NCc3cccc(C(F)(F)F)c3)C(=O)N(Cc3ccc(Cl)cc3Cl)C1=C[C@H](C1CCCC1)O[C@@H]2C	nt	-2.3	nt	nt	nt	nt	nt
CCCC(=O)N1CCC[C@]2(CC[C@@H](CCC(=O)N(CC)CC)O2)C1	nt	6.3	nt	nt	nt	nt	nt
O=c1c2ccccc2[nH]c2ccc(O)cc12	0.1	-15.8	-2.2	-23.4	45.7*	18.0	20.7
Cn1c(SCc2ccccc2)nccc1=O	nt	-6.0	nt	nt	nt	nt	nt
